Experimental data pooled from the literature.

Structure (SMILES)	tested on	assay	test system	conditions	quantity	value
Cc1cc(C)c(C#N)c(SCC(=O)c2ccccn2)n1	Trypanosoma brucei	parasite growth, resazurin			EC50	> 64 µM
C=CC(=O)NC1CCN(c2ncc3ncnc(Nc4ccc(Oc5ccc6c(c5)ncn6C)c(C)c4)c3n2)CC1	DoTc2-4510	cell growth or viability			EC50	5.24 µM
CC(C)(C)OC(=O)N1CCN(c2cc(C(=O)NCC(=O)O)ccc2NC(=O)c2cc(Br)c(Br)[nH]2)CC1	Enterococcus faecium	microbial growth, broth dilution	ATCC35667		MIC	> 32 mg/L
O=C(O)c1ccc2c(c1)nc(Nc1cccc(Cl)c1)c1ccncc12	SK-MES-1	cell growth or viability, resazurin		48 h	IC50	6.9 µM
Cc1[nH]c(C(=O)Nc2ccc(C(=O)NCC(=O)O)cc2N2CC[C@@H](N)C2)c(Cl)c1Cl.Cl	Enterococcus faecium	microbial growth, broth dilution	ATCC35667		MIC	> 32 mg/L
COc1ccnc(SCC(=O)c2ccccc2)c1C#N	Trypanosoma brucei	parasite growth, resazurin			EC50	> 64 µM
Cc1ccc(Cn2cc(C(=O)NN)c(=O)c3cc(Oc4ccccc4)ccc32)cc1	Trypanosoma brucei	parasite growth	RHODESIENSE		EC50	0.5 µM
Cc1[nH]c(C(=O)Nc2ccc(C(=O)NCc3n[nH]c(=O)o3)cc2N2CCNCC2)c(Cl)c1Cl.Cl	Enterococcus faecium	microbial growth, broth dilution	ATCC35667		MIC	> 32 mg/L
Cc1cc(C)c(C(N)=O)c(SCC(=O)c2ccc(Cl)cc2Cl)n1	Trypanosoma brucei	parasite growth, resazurin	RHODESIENSE		EC50	> 64 µM
Cc1[nH]c(C(=O)Nc2ccc(C(=O)NCC(=O)O)cc2N2CCNCC2)c(Cl)c1Cl.Cl	Enterococcus faecium	microbial growth, broth dilution	ATCC35667		MIC	> 32 mg/L
N=C(N)c1ccc(OCCCCCOc2ccc(C(=N)N)cc2)cc1	Trypanosoma brucei	parasite growth, resazurin		72 h	EC50	0.005 µM
Nc1ccc(/C=C/C(=O)N2CCc3c(oc4c(-c5ccc(F)cc5)cc(-c5ccc(C(=O)N6C[C@@H]7[C@H](C6)C7(F)F)nn5)cc34)C2)cn1	CFPAC-1	cell growth or viability, CCK-8		72 h	IC50	> 20 µM
Cc1[nH]c(C(=O)Nc2ccc(C(=O)NCC(=O)O)cc2N2CCN(C(=O)OC(C)(C)C)CC2)c(Cl)c1Cl	Enterococcus faecium	microbial growth, broth dilution	ATCC35667		MIC	> 32 mg/L
COc1ccc(C(=O)CSc2[nH]c(=O)cc(C(F)(F)F)c2C#N)cc1	Trypanosoma brucei	parasite growth, resazurin			EC50	30.8 µM
Nc1ccc(/C=C/C(=O)N2CCc3c(oc4c(-c5ccc(F)cc5)cc(-c5ccc(C(=O)N6CCOCC6)nn5)cc34)C2)cn1	CFPAC-1	cell growth or viability, CCK-8		72 h	IC50	> 20 µM
